The source made the active and inactive calls. The rule behind the calls is not given here.
What was measured:
[1] = target: Cell division control protein 42 homolog (Homo sapiens) (UniProt P60953); assay: Inhibition of PDGF-BB-stimulated Cdc42 activity in human aortic smooth muscle cells assessed as reduction in ratio of Cdc42GTP/Cdc42 levels at 25 uM after 4 hrs by pull-down assay
Summary of the method: (§1)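 Cultured human aortic SMCs exposed to compound at 25 μM for 4 h, then stimulated with PDGF-BB (final 10 ng/mL) for 2 min. Active GTPase (Cdc42-GTP for line 2, RhoA-GTP for line 3) isolated by pull-down and expressed as the GTP-bound/total protein ratio. The Rac1 pull-down was run under the same conditions.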

[2] = target: Transforming protein RhoA (Homo sapiens) (UniProt P61586); assay: Inhibition of PDGF-BB-stimulated RhoA activity in human aortic smooth muscle cells assessed as reduction in ratio of RhoAGTP/RhoA levels at 25 uM after 4 hrs by pull-down assay; summary of the method: as §1
[3] = target: Cell division control protein 42 homolog (Homo sapiens) (UniProt P60953); assay: Inhibition of Cdc42
[4] = target: Ras-related C3 botulinum toxin substrate 1 (Homo sapiens, UniProt P63000); assay: Inhibition of PDGF-BB-stimulated Rac1 activity in human aortic smooth muscle cells assessed as reduction of Rac1GTP level after 4 hrs by G-LISA
[5] = target: Ras-related C3 botulinum toxin substrate 1 (Mus musculus) (UniProt P63001); assay: Inhibition of PDGF-BB-stimulated Rac1-mediated cellular events in mouse 3T3 cells assessed as induction of membrane ruffling formation at 25 uM after 48 hrs by fluorescent microscopy; type: cell-based; conditions: NIH3T3
Summary of the method: (§2)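 Serum-starved 3T3 cells were treated with compound at 25 μM and stimulated with PDGF-BB. Lamellipodia and membrane ruffle formation at the cell edges were then scored, together with cytoskeletal rearrangement.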

[6] = target: Ras-related C3 botulinum toxin substrate 1 (Mus musculus) (UniProt P63001); assay: Inhibition of PDGF-BB-stimulated Rac1-mediated cellular events in mouse 3T3 cells assessed as induction of membrane lamillipodia at 25 uM after 48 hrs by fluorescent microscopy; type: cell-based; conditions: NIH3T3; summary of the method: as §2

Chain of Transforming protein RhoA (Homo sapiens) (P61586 whole entry): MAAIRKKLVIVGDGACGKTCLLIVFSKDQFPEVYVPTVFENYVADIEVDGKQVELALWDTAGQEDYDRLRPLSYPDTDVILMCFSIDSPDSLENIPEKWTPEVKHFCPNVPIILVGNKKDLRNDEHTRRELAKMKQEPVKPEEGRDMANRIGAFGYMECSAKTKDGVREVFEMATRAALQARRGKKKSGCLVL
Chain of Cell division control protein 42 homolog (Homo sapiens) (P60953 whole entry, looked up): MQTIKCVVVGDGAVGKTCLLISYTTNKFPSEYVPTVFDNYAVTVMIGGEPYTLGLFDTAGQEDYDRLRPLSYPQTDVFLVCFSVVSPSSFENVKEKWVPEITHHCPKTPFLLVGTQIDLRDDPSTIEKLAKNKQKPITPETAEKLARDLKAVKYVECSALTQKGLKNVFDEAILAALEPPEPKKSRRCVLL

Row | Structure (SMILES) | Percent reduction in Cdc42-GTP/total Cdc42 ratio [1] | Activity [2] | Activity [3] | IC50 [4] | Activity [5] | Activity [6]
1 | CC(OC(=O)c1ccc2ccccc2c1O)C(=O)Nc1ccc(N2CCOCC2)cc1 (stereo not given) | < 25% | inactive | Active | – | – | –
2 | O=C(CNc1ccc(F)c([N+](=O)[O-])c1)Nc1ccc(N2CCOCC2)cc1 | < 25% | inactive | Active | – | – | –
3 | COc1cc2c(C#N)c(N3CCN(c4ccccc4OC)CC3)nc(N)c2c(N)n1 | < 25% | inactive | Active | 46.1 µM | – | –
4 | COc1ccc(NC(=O)c2n[nH]c3ccccc23)cc1S(=O)(=O)N1CCCCC1 | < 25% | inactive | Active | – | Active | Active

— ChEMBL document CHEMBL1158458, “Virtual screening approach for the identification of new Rac1 inhibitors” (J Med Chem, 2009)
